High-throughput results deposited in PubChem BioAssay by The Scripps Research Institute Molecular Screening Center.
Rows were chosen to be rich in hits. Some 2.4% of all compounds tested hit in one or more screens of this group.
OPRM1-OPRD1 inv = inverse agonists of human mu-delta opioid receptor heterodimerization | P35372+P41143 | cell-based MOR-DOR heterodimer luminescence, inverse agonism | inhibition, % at 9.3 µM | hit rate 0.21% among 340,000 | AID 504357; in the data active = inhibition above about 22%, passing the limit was not always enough;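 also: 0% = cells with DMSO and 100% = wells without cells with DMSO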
MOR-DOR ag = OPRM1-OPRD1 heterodimerization agonism; activation, % at 9.3 µM; hit rate 0.3% among 340,000; AID 504326; cells, luminescence; in the data active = activation above about 18%;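 also: 0% = vehicle-treated cells and 100% = reference agonist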
HTR5A ag ctr = counter-screen for OPRM1-OPRD1 agonists: human HTR5A agonism. P47898. HTR5A agonist assay, luminescence, cell-based. activation, % at 9.3 µM. hit rate 0.61% among 340,000. AID 504692; in the data active = activation mostly above about 9.5%, no sharp cut-off; inactive = mostly below about 7.6%;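 also: 0% = cells with vehicle only and 100% = reference agonist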
MC4R barr agon = agonists of human melanocortin 4 receptor (MC4R) beta-arrestin; P32245; U2OS MC4R beta-arrestin complementation, luminescence; percent of melanotan II response, DMSO zero; activation, % at 8.9 µM; hit rate 0.98% among 360,000; AID 540308;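 active = activation above a per-plate cutoff, the mean activation of sample wells on that plate plus 3 SD, cut at about 8% in these data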
Target sequence (P32245 whole entry, looked up): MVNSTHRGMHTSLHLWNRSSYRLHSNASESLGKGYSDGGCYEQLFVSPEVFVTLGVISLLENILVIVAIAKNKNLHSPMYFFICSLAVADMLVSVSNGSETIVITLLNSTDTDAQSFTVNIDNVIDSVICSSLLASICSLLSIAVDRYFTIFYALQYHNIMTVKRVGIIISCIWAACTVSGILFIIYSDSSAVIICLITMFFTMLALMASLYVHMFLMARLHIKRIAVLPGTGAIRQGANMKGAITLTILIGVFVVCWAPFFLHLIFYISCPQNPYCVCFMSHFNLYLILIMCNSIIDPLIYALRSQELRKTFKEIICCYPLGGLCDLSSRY
HTR5A inv ctr = HTR5A inverse agonism, opioid heterodimer counter-screen | P47898 | HTR5A cell line, luminescence | inhibition, % at 9.3 µM | hit rate 0.083% among 340,000 | AID 504634; in the data active = inhibition mostly above about 23%, no sharp cut-off; inactive = mostly below about 18%;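 also: 0% = cells with DMSO and 100% = no-cell wells with DMSO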
MC4R antag cAMP = blocks human MC4R cAMP signaling; MC4R-expressing cells, MTII-stimulated cAMP, LANCE TR-FRET; inhibition, % at 6.5 µM; P32245; hit rate 0.48% among 360,000;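 active = inhibition above its plate's cutoff, the mean of tested wells on that plate plus 3 SD, cut at about 29% in these data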;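 also: 0% = Melanotan II alone and 100% = Melanotan II plus saturating MCL0020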
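Material – human MC4R-expressing U2OS cells · Repeats – no replicates · Detection – TR-FRET with Eu-cAMP and labeled anti-cAMP, 671 nm · Times – compound 30 min, challenge 1 h, detection 1 h · Compound – single nominal compound dose of 6.5 µM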
MC4R barr conf = human MC4R beta-arrestin agonism confirmation; U2OS MC4R beta-arrestin recruitment, luminescence; scaled DMSO 0%, Melanotan II 100%; hit rate 31% among 2,400; activation, % at 8.9 µM; AID 602192; shares compounds with MC4R barr agon;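 active = mean activation across replicates above the hit cutoff set in the earlier primary screen, cut at about 8% in these data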
MOR DOR agonist = OPRM1-OPRD1 heterodimer agonism counter-screen | shares compounds with MC4R barr agon | U2OS PathHunter beta-arrestin, beta-gal luminescence; percent of deltorphin B response, DMSO zero | activation, % at 9.2 µM | hit rate 5.8% among 2,400 | AID 602194;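 active = mean activation across replicates exceeds the hit threshold derived in the earlier primary screen, cut at about 18% in these data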;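 also: 100% = deltorphin B at 0.9 µM final and 0% = DMSO alone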
An asterisk follows results filed as active; . = no result shown.

SMILES	OPRM1-OPRD1 inv	MOR-DOR ag	HTR5A ag ctr	MC4R barr agon	HTR5A inv ctr	MC4R antag cAMP	MC4R barr conf	MOR DOR agonist
CC1(C)CC(NC(=O)c2ccccn2)CC(C)(C)N1O	9.0	-1.2	-4.6	-2.6	12.3	8.7	.	.
CCCCC(=O)NC1(C(F)(F)F)C(=O)N(CC(C)C)C2=C1C(=O)CC(C)(C)C2 (stereo unspecified)	-2.8	0.5	2.1	0.7	-4.0	16.9	.	.
COc1ccc(OCCCC(=O)OCC(=O)c2ccc3c(c2)NC(=O)CO3)cc1	12.0	-2.3	0.3	0.9	-0.7	0.4	.	.
Cc1ccc(S(=O)(=O)NCc2ccccc2)cc1C(=O)N(C)Cc1ccc(F)cc1	16.5	-3.2	-2.5	-2.7	6.0	2.1	.	.
CCC(=O)N1CCN(c2ccc(NC(=O)c3ccc4ccccc4c3)cc2)CC1	-13.7	1.9	-2.6	16.7*	-13.4	3.1	6.3	10.1
O=C(CSc1nc(-c2ccc(F)cc2)cs1)Nc1ccccn1	-63.9	9.8	3.5	24.0*	-8.8	-3.5	2.0	13.5
Cc1cc(F)cc(-c2cc(C(=O)NCc3ccc(C(F)(F)F)cc3)[nH]n2)c1	.	.	.	14.2*	.	7.4	3.4	6.1
CCOC(=O)c1c(S(=O)(=O)NCC(=O)Nc2cccc(C)c2)c(C)n(C)c1C	6.4	-1.2	-3.0	0.3	11.4	6.8	.	.
Cc1cccc(-c2n[nH]c(=S)n2/N=C/c2ccc(C)s2)c1	-42.4	7.0	0.6	11.6*	-1.7	5.0	-0.5	4.1
CCCCC(=O)OCC(=O)N1N=C(c2c[nH]c3ccccc23)C(O)C1c1ccc(OC)cc1 (stereo unspecified)	-32.3	6.3	6.5	14.8*	-23.8	11.7	8.3*	4.7
O=C(NNc1nc2ccccc2s1)Nc1ccc(Cl)c(Cl)c1	-44.0	8.6	7.6	16.1*	0.5	19.5	9.2*	9.6
O=C(COC(=O)c1ncc(Cl)c(Cl)c1Cl)NC(=O)NCc1ccccc1	-39.0	8.0	-0.4	1.6	1.9	27.5	.	.
COC(C[C@@H](O)C[C@@H](O)COCc1ccccc1)OC	12.8	-2.2	0.3	0.1	-36.3	6.3	.	.
O=S(=O)(CCN1CCOCC1)c1ccccc1	22.4	-5.0	-3.5	1.1	13.3	2.7	.	.
COc1cc(OC)cc(C(=O)NC(C(=O)Nc2ccc3c(c2)OCO3)C(C)C)c1 (stereo unspecified)	-10.1	1.9	-2.6	0.4	9.6	5.0	.	.
CCc1ccc(OCC(O)CN2CCN(c3ccccc3)CC2)cc1 (stereo unspecified)	-64.8	12.6	2.9	10.7*	-11.2	5.0	0.3	9.3
COc1ccc(-c2ccc(/C=C3/C(=N)N4C(C)=CSC4=NC3=O)o2)c([N+](=O)[O-])c1	-42.0	7.0	7.3	60.6*	-19.3	8.1	-2.0	2.9
COc1ccc(CNCc2cc3c(C(C)(C)C)nn(-c4ccccc4)c3[nH]c2=O)cc1	-52.1	8.8	8.5	15.0*	-23.4	10.4	14.1*	12.1
CC(C)CC(N)c1csc(Nc2ccc(C(=O)NCCO)cc2)n1 (stereo unspecified)	.	.	.	0.3	.	6.6	.	.
c1ccc(OCCCn2nnc(-c3ccc(N4CCOCC4)cc3)n2)cc1	-25.2	4.4	1.3	17.4*	-6.3	-2.2	3.3	12.0
Cc1ccc(-n2nc3c4c(cccc4c2=O)-c2ccccc2-3)cc1	-69.0	15.1	1.3	20.7*	-4.1	7.6	10.2*	5.5
CCn1cc(CN2CCc3c([nH]c4ccccc34)C2c2cccc(OC)c2OC)c(C)n1 (stereo unspecified)	0.2	0.0	2.9	-1.3	12.7	5.1	.	.
O=C(Nc1ccc([N+](=O)[O-])cc1Cl)c1cccc([N+](=O)[O-])c1	.	.	.	12.5*	.	5.2	6.8	10.8
O=C(CN1c2ccccc2Sc2ccccc21)NNC(=O)Nc1ccc(Cl)c(Cl)c1	-8.8	1.8	3.2	23.3*	-8.4	5.4	6.2	1.3
